Results of several laboratories.
TACR2: Substance-K receptor (TACR2, Homo sapiens, UniProt P21452)
PRKCA: Protein kinase C alpha type (PRKCA, Homo sapiens, UniProt P17252)
Dipeptidyl peptidase 8: Dipeptidyl peptidase 8 (Homo sapiens, UniProt Q6V1X1)

N=C(N)c1ccc2cc(OC(=O)c3ccc(N=C(N)N)cc3)ccc2c1  inhibition (Ubiquitin carboxyl-terminal hydrolase 8 (USP8, Homo sapiens, UniProt P40818); enzyme activity; inhibitor; 10 µM): 5%
O=C(CNC(=O)c1coc(-c2ccccc2O)n1)Nc1ccccc1  inhibition (Histone deacetylase 1 (HDAC1, Homo sapiens, UniProt Q13547); enzyme activity; inhibitor; 20 µM): 26%
COCc1c(-c2cc3cc(C)cc(OC)c3s2)c2c(N)ncnn2c1CN1CCNC(=O)C1  inhibition (Nitric oxide synthase 1 (Nos1, Rattus norvegicus, UniProt P29476); enzyme activity; inhibitor; 10 µM): -8%
c1ccc(C(NCCNC(c2ccccc2)c2ccccc2)c2ccccc2)cc1  inhibition (TACR2; cell-free assay; 10 µM): 40%
Cn1cc(-c2cc(F)cc(N3CCn4c(cc5c4CCCC5)C3=O)c2CO)cc(Nc2ccc(N3CCN(C4COC4)CC3)cn2)c1=O  inhibition (PRKCA; enzyme activity; inhibitor; 0.1 µM): -11%
N#Cc1ccc(NCCNCC(=O)N2N=CCC2C#N)nc1 (stereo not shown)  inhibition (Dipeptidyl peptidase 8; enzyme activity; inhibitor; 100 µM): 81%
COc1cc(Nc2ncc(F)c(Nc3ccc4c(n3)NC(=O)C(C)(C)O4)n2)cc(OC)c1OC  inhibition (Cyclin-dependent kinase 11B (CDK11B, Homo sapiens, UniProt P21127); binding; competition with immobilised ligand; 10 µM): 0%
C#Cc1n[nH]c2c(-c3cn([C@@H](C)c4ccccc4)c(=O)[nH]c3=O)cc(F)cc12  inhibition (PRKCA; enzyme activity; inhibitor; 0.1 µM): 9.6%
CCOC(=O)c1ccc(OC(=O)CCCCCNC(=N)N)cc1  inhibition (Dipeptidyl peptidase 8; enzyme activity; inhibitor; 10 µM): 13%
O=c1ccc2cc3ccoc3cc2o1  inhibition (Histone deacetylase 8 (HDAC8, Homo sapiens, UniProt Q9BY41); enzyme activity; inhibitor; 10 µM): 30.7%
CCN(CC)CCCC[C@H](NC(=O)[C@H](CC(C)C)NC(=O)[C@H](C)NC(=O)[C@H](Cc1ccccc1)NC(=O)c1ccc(C(C)(C)C)cc1)C(=O)N[C@@H](CO)C(=O)OC  inhibition (Mu-type opioid receptor (OPRM1, Homo sapiens, UniProt P35372); ligand displacement; radioligand; 10 µM): 51%
CN(C)C(=O)COC(=O)Cc1ccc(OC(=O)c2ccc(NC(=N)N)cc2)cc1  inhibition (Dipeptidyl peptidase 8; enzyme activity; inhibitor; 10 µM): 8%
C#Cc1n[nH]c2c(-c3cn(C(C)c4ccccn4)c(=O)[nH]c3=O)cc(F)cc12 (stereo not shown)  inhibition (Tyrosine-protein kinase Yes (YES1, Homo sapiens, UniProt P07947); enzyme activity; inhibitor; 1 µM): -0.2%
Cn1cc(-c2cccc(N3CCc4c(sc5c4CC(C)(C)C5)C3=O)c2CO)cc(Nc2ccncn2)c1=O  inhibition (Testis-specific serine/threonine-protein kinase 2 (TSSK2, Homo sapiens, UniProt Q96PF2); enzyme activity; inhibitor; 1 µM): 2%
C[C@H](C(=O)N[C@H]1COc2ccccc2[C@@H]1S(C)(=O)=O)c1ccc(F)cc1  inhibition (TACR2; cell-free assay; 10 µM): -21%
CN(CCN1CCC(OC(=O)Nc2ccccc2-c2ccccc2)CC1)C(=O)c1ccc(CN2CCC(C(N)=O)CC2)cc1  inhibition (TACR2; ligand displacement; radioligand; 1 µM): 1%
